Test system: MS2 coat protein
Test: apparent Kd, MS2 coat protein; higher = weaker binding; RNA-MaP array; FMN 200 µM where present
In short: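 In 100 mM Tris-HCl pH 7.5, 80 mM KCl, 4 mM MgCl2, BSA, DTT, yeast tRNA and Tween-20, SNAP-549-labelled MS2 coat protein was titrated from 0.7 or 1.5 nM, doubling to 3 µM, over designs transcribed by stalled E. coli RNA polymerase on Illumina sequencing-chip clusters. This was done first without ligand, then with ligand held constant. After green signal was normalised to red-channel RNA signal and control-cluster median Fmax, the apparent Kd was taken as the median of filtered per-cluster binding-curve fits.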

[1] = designed as: OFF switch for flavin mononucleotide, no ligand
[2] = ligand present: flavin mononucleotide, designed as: OFF switch for flavin mononucleotide
[3] = designed as: ON switch for flavin mononucleotide, no ligand
[4] = ligand present: flavin mononucleotide, designed as: ON switch for flavin mononucleotide

Row | Sequence | apparent Kd [1] | apparent Kd [2] | apparent Kd [3] | apparent Kd [4]
1 | GGUUGUCAAAGACAACCAUAACGAACAUGAGGAUCACCCAUGUAGGAUAUGCUACUCAAAGAGUAGCAGAAGGACAUGUGCCUU | 37.6 nM | 326 nM | – | –
2 | GGCUGGUGACAGCAUCCAUCAAAACAUGAGGAUCACCCAUGUAGAAGGCUGUACGGUUACCGUACAGAGGAUAUACAAUGAUGC | 13.7 nM | 28.5 nM | – | –
3 | AAAAAAAAUGUGUAGGAUAUCAGUAAAAAUACAUGAGGAUCACCCAUGUUCAAAAAAAAAAAAACUGAGAAGGACACGGGAAGUCC | – | – | 48.5 nM | 30.3 nM
4 | AGCUAGUCAGGAUAUACAAACAUGUCGAGAGACGUGAAGGGACAUGAGGAUCACCCAUGUAGAAGGGACUAGCA | 59 nM | 234 nM | – | –
5 | UGUUCGUCAGGAUAUUCUACUUAUUACAUGAGGAUCACCCAUGUGUAUGUACAAGGGUGUGAAGAAGGGACUUUUU | 719 nM | 260 nM | – | –
6 | UGCUGGUGACAGCAUCCAUCAAAACAUGAGGAUCACCCAUGUAGAAGGCUGUACGGUUACCGUACAGAGGAUAUACAAUGAUGU | 13.2 nM | 23.6 nM | – | –
7 | UCAUAUAUACAAGGAUAUCAAUUAUAUACACAUCCUACAUGAGGAUCACCCAUGUUUUAUUUUUUUGAGAAGGUGUAUUGUCGG | – | – | 24.1 nM | 32.1 nM
8 | AACAAUCUAUCUGAGGAUAUUAUGAAAUAAACAUGAGGAUCACCCAUGUGCAGGAAAACUGCAUAUGAGAAGGCAGAUAGAUUGA | – | – | 428 nM | 18.5 nM
9 | AAUCCACAUGAGGAUCACCCAUGUCAGGAUAUCGCGCGCGCGUUUUCGGUCUUGCGCGCGAGAAGGGACGGCUG | 26.2 nM | 46 nM | – | –
10 | GGUGCCAUGUAGAAGGCAGAUCUGAUUCAGAUCUGAGGAUAUACAUGAGGAUCACCCAUGUGAAGGCACCGCACGAGAGUGCAA | 8.21 nM | 24 nM | – | –
11 | GUCAUGUUAGGAUAUCUGACAUGUGACUUCGGUCACUGUCCAGAGAAGGAACAUGAGGAUCACCCAUGUUGGAC | 55.6 nM | 63.9 nM | – | –
12 | AUAGUAUAGCAAGGAUAUCGAUUUAGUUUGUUACGAGAAGGUGCUUUAGUUUAUACCUCUUGUUUACAUGAGGAUCACCCAUGU | 23.1 nM | 20.6 nM | – | –
13 | GCUGGACGAGGAUAUACAUUCGUGCUUCGGCACGUAAGAUCACAUGAGGAUCACCCAUGUAGAAGGUGUCCAGC | 42.1 nM | 200 nM | – | –
14 | AUACCACGAGGAUAUCGUCUAUUUCACAUGAGGAUCACCCAUGUUAUCCUUGUUUCGUUUCGAGAAGGCGUGUUUU | 47.5 nM | 110 nM | – | –
15 | UGAUCGAGAGAUCUUAGAUUCUGGUAGGAUAUACAUUAUGUAAAAUUUACAUGAGGAUCACCCAUGUAGAAGGACUAGAGUCUA | 6.19 nM | 14.8 nM | – | –
16 | CGGUCUUGUAACUAUUUGUUUCACAUGAGGAUCACCCAUGUCAGAAGGAGGUACAUCUAUUAGACCUAGGAUAUGACGUGUAAG | 27.5 nM | 100 nM | – | –
17 | AAUAUGAGCUGGUAUAAAUCCGAAACAUGAGGAUCACCCAUGUAGGAUAUCAGCACGAUAAGUGCUGAGAAGGACAUCCAGCUC | 15.2 nM | 16.2 nM | – | –
18 | CGGUACUUAGGAUAUACAUGAGGAUCACCCAUGUAGAGAAGGUGGGUGCCGUCCUGUAGUAGAAGGAAGAAUCG | 46.9 nM | 55.8 nM | – | –
19 | UAAGCCGGGUCUGCAUGAGCUUACAUGAGGAUCACCCAUGUAAGAAGGGACGCUACGUUAUAGUGUCAGGAUAUUGCGAACGGG | 5.15 nM | 5.66 nM | – | –
20 | AAAUUUUGUCAAGGAUAUGUAUAAAAGAGUUGAAAACAUGAGGAUCACCCAUGUAUAUGGUGGGAACAGAAGGUGAAUAAGUAA | 190 nM | 182 nM | – | –
21 | GGCUCGCAGCUAGGAUAUGGGCGGUCACAUGAGGAUCACCCAUGUCAACAUCAAAACCAGAUUAACCAGAAGGAGCUGCGGGUU | – | – | 33.5 nM | 739 nM
22 | GUAGCUGCAGGAUAUCUAUCUUCUGACAUGAGGAUCACCCAUGUACUUACUUGGCUCAGUGGAGAAGGGCAGCGUU | 124 nM | 84.2 nM | – | –
23 | UUUAGUUCAGGAUAUGUAGAUUUUAACAUGAGGAUCACCCAUGUAGAUCCUGAAUUAACUACAGAAGGGAACAUUC | 17.1 nM | 44.2 nM | – | –
24 | UUAUGAGAGCAGGAUAUCUUAUUUUUUUUUUAAAGAGAAGGGCUCACAUGAGGAUCACCCAUGUGGUCCUAGAU | 42.8 nM | 75.6 nM | – | –

Row | Sequence | apparent Kd [1] | apparent Kd [2] | apparent Kd [3] | apparent Kd [4]
25 | CGUAUGUCAGGAUAUGCGUAUGCCAGUCAGGGCGAGUGGCAGCAGAAGGGACAUGAGGAUCACCCAUGUUCGGG | 60.8 nM | 51.3 nM | – | –
26 | UUUACAUGAGGAUCACCCAUGUCUUGCAAGAUGAGUUCUGGUGAGGAUAUACAUGGUAAAGAACUGUAGAAGGCACUGGGUACA | – | – | 432 nM | 430 nM
27 | CUUUUGUGAGGAUAUCAGUAGUAAAAGAAUAAAAUUACUACUGAGAAGGCACAUGAGGAUCACCCAUGUUCCUC | 42.5 nM | 239 nM | – | –
28 | AAAUAACAUGAGGAUCACCCAUGUGCUGGAUAUGCAGGAUAUGGGCGGCGGGAGCGCGGCCCAGAAGGGCAGCUCC | – | – | 100 nM | 113 nM
29 | GUCAGCUCGUCAGGAUAUACGUCACUGCUUCGGCAGUGUGGUAAGAUCACAUGAGGAUCACCCAUGUAGAAGGGACGAGCUGAC | 13.7 nM | 252 nM | – | –
30 | UAUAUAUAGUAAGGAUAUGUAUAUGUUUUAUAAACAGAAGGUACUGACAUGAGGAUCACCCAUGUUUUAGUGUGGGCAUGUAGA | 58.4 nM | 92 nM | – | –
31 | CACGCGAAAAGGAGUACAUGAGGAUCACCCAUGUAGGGUGGGAGAAGGCCGGUCGAGAGGUUUAUGGAGGAUAUUUAGGUGUUG | – | – | 78.8 nM | 52.5 nM
32 | GUACCUUAUGAGAAGGCGAUCAUAAAACAUGAUCGAGGAUAUCAUGAAAACAUGAGGAUCACCCAUGUAUGGGUAUUAUGGUAC | – | – | 37.3 nM | 16.7 nM
33 | CGCAAUAUACAGAAGGAGUUAUUUAGAGGAUUACUAGGAUAUGUUCACAUGAGGAUCACCCAUGUCAUAUUGGGAUUUAUUGCG | 10 nM | 10.3 nM | – | –
34 | UGAUCGAAAGAUCAUAGAUUCUGCUAGGAUAUGCAGAAGUUUCGAUUUACAUGAGGAUCACCCAUGUAGAAGGAGUAGAGUCUA | 6.12 nM | 6.54 nM | – | –
35 | UGGUACAUCGGAGGAUAUCAUGUAUAUACAUGAGGAUCACCCAUGUCGUACGAGAGUACGGAGAUUGAGAAGGCCGAUGUACCU | – | – | 39.4 nM | 15.3 nM
36 | UUAUAUAGUGUGAGGAUAUGCUGGUCCUUGGAUCAGCAGAAGGCACAUGAGGAUCACCCAUGUAGUUAAUUAUA | 32 nM | 122 nM | – | –
37 | AUAGAAGACUAGAAGGACCUAGUUGUAUAUUGUCGAGGUAUAUAGUUAGGUAGGAUAUGGGACAUGAGGAUCACCCAUGUCUUG | – | – | 8.51 nM | 7.75 nM
38 | GUGUCGGGAGGAUAUGCGUGGAUUGUUCUCGUAUGGUGUCUACAUGAGGAUCACCCAUGUAGAAGGUCUGGCGC | 20.8 nM | 61.1 nM | – | –
39 | AAGUUAUUAGGAUAUACUUGUGCGAUUUAUACGUUGAUAUUACAUGAGGAUCACCCAUGUAGAAGGAAUAAAAA | 20.8 nM | 17.4 nM | – | –
40 | GUGUAGAUAGGAUAUACGUGAGUCUAGCGAAGCUAGAUUCUACAUGAGGAUCACCCAUGUAGAAGGGUCUACAC | 16.1 nM | 18.6 nM | – | –
41 | UUGGACGUCGUAGGAUAUGUAGGAUAUUCCUACAUGAGGAUCACCCAUGUUGACAUGGGAGAAGGACAGAAGGACGAUGUCCAU | – | – | 52.4 nM | 176 nM
42 | GGAUGACAAAGUCAUCCUUAACGAACAUGAGGAUCACCCAUGUAGGAUAUGCUACUCAAAGAGUAGCAGAAGGACAUGUGCCUU | 35 nM | 242 nM | – | –
43 | GAAUUCUCAGGAUAUGUGCGAAGUUACAUGAGGAUCACCCAUGUUAGCCCGUGUCUUUGAGCAGAAGGGAGAGGCU | 14 nM | 13.6 nM | – | –
44 | ACAUGAGGAUCACCCAUGUAUUACAUGGUUUAGUUUAUUAACAGAAGGCGAAAUUACCACUUUUUCGAGGAUAUGUAUUCUAUA | 71 nM | 64.2 nM | – | –
45 | CGACAAGUCGUAGGAUAUGGUGAUGUACAUGAGGAUCACCCAUGUCCGUCUUCUCUCACAAGAUGCCAGAAGGGCGACUUCCGG | – | – | 676 nM | 404 nM
46 | AGCAUGCUAGGAUAUACGGGACAUUAGGGUUCGUCGUAUGGACAUGAGGAUCACCCAUGUAGAAGGAGCGUGCA | 20.7 nM | 44.2 nM | – | –
47 | CGCUAAGAGAACUAUUCGAGAAGACAUGAGGAUCACCCAUGUAGAAGGACAACGGAAUAAACGUUGUAGGAUAUACACUUAGCG | 9.36 nM | 8.97 nM | – | –
48 | UGGUACAUCAUAGGAUAUCGUGUGUAAACAUGAGGAUCACCCAUGUCAUACGAGAGUAUGUCGAUCGAGAAGGGUGAUGUACCU | – | – | 75.2 nM | 25.8 nM

Source: the EternaBench riboswitch data
